Positions of bridges follow the written chain, without caps; N, C: chain ends. Non-standard residues stand in square brackets, D forms with d. Residues, ends and D or L forms follow the SMILES beside them. *: point of attachment. Heptanoyl(6-Me) = CC(C)CCCCC(=O)*; Dab = NCC[C@H](N)C(=O)O
What was measured:
[1] = (§1) Clearance in rat perfused kidney at 2 ug/ml after 5 to 105 mins by LC-MS/MS analysis; assay type: ADME, tissue-based; settings: perfused kidney
Method in brief: (§2)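 Isolated perfused kidneys from male Sprague-Dawley rats (400 to 450 g) in a recirculating 160 ml perfusate with [3H]inulin (130 kBq) for GFR. Colistin sulfate bolus gave an initial 2 µg/ml (1.27 µM colistin A+B). Urine was collected in 5-min intervals from 5 to 105 min, with perfusate sampled at midpoints. Colistin A and B were measured by LC-MS/MS. CLR and CR were derived; n = 5, mean ± SD.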

[2] = test system: Kidney; assay: Clearance in rat perfused kidney assessed as clearance ratio at 2 ug/ml after 5 to 105 mins by LC-MS/MS analysis; assay type: ADME, tissue-based; method in brief: as §2
[3] = (§3) Fraction unbound in […] at 1 ug/ml by LC-MS/MS analysis; assay type: ADME, cell-free, Plasma; settings: rat
Method in brief: (§4)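 Unbound fraction was measured in IPK perfusate by ultrafiltration, at colistin sulfate levels approximating initial and end perfusion concentrations. Colistin A and B in ultrafiltrate and unfiltered perfusate were quantified by LC-MS/MS. fu is the ultrafiltrate/perfusate concentration ratio, determined separately for A and B.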

[4] = (§5) Fraction unbound in Sprague-Dawley rat plasma; assay type: ADME, cell-free; settings: Sprague-Dawley
[5] = Drug absorption in rat tubular urine at 2 ug/ml after 5 to 105 mins by LC-MS/MS analysis; assay type: ADME, tissue-based; method in brief: as §2
[6] = test system: Kidney; assay: Tubular reabsorption in rat perfused kidney at 2 ug/ml after 5 to 105 mins by LC-MS/MS analysis; assay type: ADME, tissue-based; method in brief: as §2
[7] = test system: Kidney; assay: as §1; assay type: ADME, tissue-based; settings: in vivo; method in brief: as §2
[8] = test system: Plasma; assay: as §3; assay type: ADME, cell-free; settings: rat; method in brief: as §4
[9] = test system: Plasma; assay: as §5; assay type: ADME, cell-free

CL renal at 2 ug/ml [1] | Ratio [2] | fraction unbound at 1 ug/ml [3] | fraction unbound [4] | Activity [5] | Activity [6] | CL [7] | Fu [8] | Fu [9] | Molecule
0.028 mL/min | < 0.1 | 0.6 | 0.52 | > 90% | > 90% | – | – | – | CC(C)CCCCC(=O)N[C@@H](CCN)C(=O)N[C@H](C(=O)N[C@@H](CCN)C(=O)N[C@H]1CCNC(=O)[C@H]([C@@H](C)O)NC(=O)[C@H](CCN)NC(=O)[C@H](CCN)NC(=O)[C@H](CC(C)C)NC(=O)[C@@H](CC(C)C)NC(=O)[C@H](CCN)NC1=O)[C@@H](C)O [COLISTIN B] ({Heptanoyl(6-Me)}-[Dab]T[Dab][Dab][Dab][dL]L[Dab][Dab]T; lactam 4-C)
– | < 0.1 | – | – | > 90% | > 90% | 0.028 mL/min | 0.41 | 0.36 | COLISTIN

Source: ChEMBL document CHEMBL1649491, “Renal disposition of colistin in the isolated perfused rat kidney” (Antimicrob Agents Chemother, 2009)
